# Source: PubChem BioAssay
# Calls of active or inactive are those of the source. Unless noted, no stated cut-off is given here; in the data, active means inhibition above about 31%; inactive means the rest.
# Columns and labels:
# [1] = HUVEC growth inhibition – cell-based, human, primary screen (AID 575;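 active means viability at or below 30% in both replicate assays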;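 further: 100% = median of untreated cell wells with 0.1% DMSO on each plate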); details: HUVEC proliferation, CellTiter-Glo luminescence, 72 h; at 10 µM; stronger effect = lower value
# Procedure, shortened: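 Material: primary human umbilical vein endothelial cells / Schedule: 72 h exposure, 37 °C, 5% CO2, 30 min RT equilibration / Signal: ATP-based CellTiter-Glo luminescent read / Read-out basis: percent of median DMSO-control luminescence / Control set: 32 DMSO-only cell-control wells (high), 32 MePR drug-control wells (low) per plate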
# [2] = H69AR cell proliferation blockers – human, duplicate replicates, primary screen (AID 580;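 active means viability at or under a set limit in both replicates, limit being median viability minus 3 SD, cut at about 48% in these data, passing the limit was not always enough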;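 further: 100% = mean luminescence of untreated wells and 0% = no signal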); details: H69AR lung tumor cells viability, ATP luminescence, 72 h; at 10 µM; stronger effect = lower value
# [3] = MRP1 drug-resistance reversers in H69AR cells – cell-based, doxorubicin co-treatment, pilot screen (AID 601;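 active means viability loss from added drug above about 55%, and viability with drug at most 40%, in both replicates, limit read from the data, passing the limit was not always enough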); details: CellTiter-Glo, 72 h, at 10 µM; for differential viability (reversal): stronger effect = higher value
# [4] = yeast transport mutant growth inhibition pilot in 384-well plates, post-Golgi transport modulator project (AID 636); details: absorbance 615 nm, about 18 h, stronger effect = higher value
# [5] = growth suppression of yeast trafficking mutant, preliminary HTS, modulators of trafficking downstream of Golgi apparatus project, 1536-format plate, OD 615 nm (AID 637; in the data active means inhibition above about 30%); details: yeast transport mutant growth, absorbance 615 nm, 18 h; stronger effect = higher value
# [6] = H69AR cells + 2 uM doxorubicin, measured here: viability with 2 uM doxorubicin, stronger effect = lower value
# [7] = H69AR cells, compound alone cytotoxicity
SMILES,viability [1],viability [2],differential viability (reversal) ([3]; H69AR cells + 2 uM doxorubicin),"viability [3, 6] [%]","viability [3, 7] [%]",inhibition [4],inhibition [5]
COc1ccccc1C(=O)NCCNC(=O)c1ccco1,112% (inactive),91.6% (inactive),-4.88% (inactive),96.5,91.6,-4.53% (inactive),0.48% (inactive)
Cc1cc(=O)[nH]c2c1cnn2Cc1ccccc1,116% (inactive),98.9% (inactive),5.01% (inactive),93.9,98.9,-1.97% (inactive),-3.33% (inactive)
c1ccc(CC2CCN(Cc3nc(-c4ccccc4)no3)CC2)cc1,65.1% (inactive),87.9% (inactive),-4.31% (inactive),92.2,87.9,-5.13% (inactive),0.95% (inactive)
O=C1CC(c2ccccc2)CC(O)=C1C=NCCCN1CCOCC1 (stereo unspecified),100% (inactive),100% (inactive),5.34% (inactive),95,100,-1.05% (inactive),-3.49% (inactive)
CS(=O)(=O)N1CCC(C(=O)NCCC2=CCCCC2)CC1,99.7% (inactive),99.9% (inactive),20.4% (inactive),79.6,99.9,-5.73% (inactive),-1.11% (inactive)
COc1ccc2oc(C)c(C(=O)Cn3ccnc3)c2c1,92.8% (inactive),87.8% (inactive),-2.3% (inactive),90.1,87.8,1.69% (inactive),24.8% (inactive)
CCOc1ccccc1Nc1nc2ccccc2[nH]1,92.7% (inactive),94.2% (inactive),1.97% (inactive),92.3,94.2,0.91% (inactive),-6.03% (inactive)
S=c1[nH]c2ccc(Cl)cc2[nH]1,67.4% (inactive),84.9% (inactive),6.16% (inactive),78.7,84.9,-3.42% (inactive),6.35% (inactive)
Cc1nn(C)c(C)c1NC(=O)CCSc1nc(-c2ccco2)cc(C(F)(F)F)n1,93% (inactive),98.8% (inactive),3.76% (inactive),95,98.8,-2.93% (inactive),4.44% (inactive)
O=C(NC1CCCC1)c1cc(-c2cccs2)on1,90.4% (inactive),88.6% (inactive),8.04% (inactive),80.6,88.6,-4.21% (inactive),3.17% (inactive)
COc1cccc(-c2cc(C(F)(F)F)n3nc(N)nc3n2)c1,92.3% (inactive),88.9% (inactive),-2.71% (inactive),91.6,88.9,-0.53% (inactive),10.3% (inactive)
N#Cc1nc(-c2ccccc2Cl)oc1N1CCOCC1,84.2% (inactive),86.8% (inactive),3.5% (inactive),83.3,86.8,-3.47% (inactive),14.1% (inactive)
COc1cccc(OC)c1C(=O)Nc1ccccc1N1CCCC1,91.1% (inactive),91.6% (inactive),6.71% (inactive),84.9,91.6,-1.71% (inactive),-2.86% (inactive)
Cc1cc(/N=C/N(C)C)on1,82.4% (inactive),93.7% (inactive),12% (inactive),81.7,93.7,-4.94% (inactive),2.06% (inactive)
Cc1ccc2[nH]c(=O)c(CN(CCc3ccccc3)Cc3nnnn3CC3CCCO3)cc2c1 (stereo unspecified),77.1% (inactive),78.5% (inactive),0.205% (inactive),78.3,78.5,1.45% (inactive),-5.87% (inactive)
COc1ccc(OC)c(-c2nc3c(C)n[nH]c(=O)c3[nH]2)c1,79.1% (inactive),69.5% (inactive),-21.3% (inactive),90.7,69.5,-6.13% (inactive),-0.95% (inactive)
Cc1ccccc1Cn1nc(C)c(NC(=O)c2noc3c2CCCC3)c1C,75.7% (inactive),97.3% (inactive),2.39% (inactive),95,97.3,-3.12% (inactive),-10.3% (inactive)
COCC(=O)NC(c1ccccc1)c1ccccc1,86.1% (inactive),89.5% (inactive),12.2% (inactive),77.3,89.5,-5.84% (inactive),3.81% (inactive)
Cc1cnn(C(=S)NCc2ccco2)c1,70.2% (inactive),84.5% (inactive),-5.57% (inactive),90.1,84.5,2.24% (inactive),-4.92% (inactive)

SMILES,viability [1],viability [2],differential viability (reversal) ([3]; H69AR cells + 2 uM doxorubicin),"viability [3, 6] [%]","viability [3, 7] [%]",inhibition [4],inhibition [5]
c1ccc(-c2noc(-c3cccnc3)n2)nc1,84.8% (inactive),72.1% (inactive),4.56% (inactive),67.5,72.1,-3.77% (inactive),6.67% (inactive)
COc1cccc(C(=O)CSc2nnc(COc3cccc4cccnc34)o2)c1,90.3% (inactive),81% (inactive),-2.74% (inactive),83.7,81,4.87% (inactive),-7.94% (inactive)
O=C(CN1CCOCC1)Nc1cccc(C(=O)Nc2cccc(C(F)(F)F)c2)c1,95.5% (inactive),101% (inactive),8.35% (inactive),92.4,101,-0.26% (inactive),0% (inactive)
Nc1nc(NCc2ccco2)nn1-c1ccccc1,98% (inactive),96.7% (inactive),15.7% (inactive),80.9,96.7,-7.07% (inactive),6.03% (inactive)
COc1cc2c(cc1OC)CN(C(=O)COc1ccc(C#N)cc1)CC2,93% (inactive),84.8% (inactive),-12% (inactive),96.8,84.8,0.52% (inactive),-4.44% (inactive)
CC(C)c1ccc(NC(=O)C2CC(=O)N(C(C)C)C2)cc1 (stereo unspecified),89.2% (inactive),90.8% (inactive),3.6% (inactive),87.3,90.8,-2.34% (inactive),-2.86% (inactive)
COC(=O)c1c(C(=O)OC)n(CCCN)c2ccc(C)cc12,89.1% (inactive),89.7% (inactive),4.39% (inactive),85.3,89.7,-0.52% (inactive),-1.11% (inactive)
CCn1c(Cc2ccccc2)nnc1SCC(=O)Nc1nc2ccccc2s1,87.9% (inactive),104% (inactive),4.48% (inactive),99.9,104,-3.03% (inactive),6.51% (inactive)
Cc1noc(C)c1COc1cccc(C(=O)Oc2ccc3c(c2)OCO3)c1,88.8% (inactive),79.5% (inactive),-5.05% (inactive),84.5,79.5,-4.81% (inactive),1.75% (inactive)
CCCC1CCC(C(=O)Nn2c(C)nc3ccccc3c2=O)CC1 (stereo unspecified),104% (inactive),98.2% (inactive),14.9% (inactive),83.3,98.2,-3.16% (inactive),0.95% (inactive)
O=C1NC(c2ccccc2)(C(F)(F)F)SC2=NCCCN12 (stereo unspecified),102% (inactive),97.2% (inactive),7.68% (inactive),89.6,97.2,3.82% (inactive),-6.98% (inactive)
O=C(NC1CCCCC1)C1CCCN1C(=O)NCc1ccccc1 (stereo unspecified),101% (inactive),102% (inactive),-1.87% (inactive),104,102,-4.93% (inactive),-3.17% (inactive)
COC(=O)c1ccccc1NC(=O)N1CCCC1,108% (inactive),103% (inactive),13.2% (inactive),90.1,103,-3.2% (inactive),-5.56% (inactive)
COc1ccc(OC)c(N2Cc3cc(C)c(C)cc3C2)c1,114% (inactive),95.3% (inactive),6.88% (inactive),88.4,95.3,-6.97% (inactive),4.44% (inactive)
O=C(NCC(=O)N(CCc1ccccc1)C(C(=O)NC1CCCC1)c1cccnc1)c1ccco1 (stereo unspecified),96.9% (inactive),99.8% (inactive),-1.49% (inactive),101,99.8,-2.24% (inactive),-6.98% (inactive)
CCOc1ccc(-c2nc(C#N)c(N3CCN(C)CC3)o2)cc1,82.1% (inactive),97.6% (inactive),0.87% (inactive),96.7,97.6,-1.6% (inactive),11.3% (inactive)
Cc1cccc(NC(=O)CCn2ccnc2C)c1,98.8% (inactive),92.3% (inactive),3.98% (inactive),88.4,92.3,-1.95% (inactive),0.79% (inactive)
Cc1ccccc1NC(=O)c1ccc(NC(=O)c2ccco2)cc1,102% (inactive),80.7% (inactive),1.25% (inactive),79.4,80.7,-6.84% (inactive),-4.6% (inactive)
O=C1CN(c2ccccc2F)C(=O)CN1c1ccccc1F,112% (inactive),102% (inactive),10.3% (inactive),92.2,102,-1.97% (inactive),-0.63% (inactive)
